The text below walks through data of ChEMBL document CHEMBL3784919, “Design and synthesis of novel 5-aminosalicylate (5-ASA)-4-thiazolinone hybrid derivatives with promising antiproliferative activity” (Bioorg Med Chem Lett, 2016).

The subject of data set [1] is MCF7. The data set can be described thus: Antiproliferative activity against human MCF7 cells assessed as cell survival at 10 uM after 48 hrs by SRB assay. The following applies: MCF7, 48 h, read-out: Survival. Type of data set: functional. The procedure, abridged: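 Human breast cancer MCF-7 cells were exposed once to a single compound concentration for 48 h. Vehicle controls received DMSO, added as 0.1%. Survival was read by sulforhodamine B staining and expressed as percent of cells remaining relative to the DMSO control, set at 100%, with SD.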

The subject of another data set is HeLa. The data set can be described thus: Antiproliferative activity against human HeLa cells assessed as cell viability after 48 hrs by SRB assay. Type of data set: functional, cell-based.
In the next data set the test system is A549. The data set is described as follows: Antiproliferative activity against human A549 cells assessed as cell viability after 48 hrs by SRB assay. It is filed as functional, cell-based. To be noted: A549, 48 h.
Data set [2] relates to MCF7. The data set is described as follows: Antiproliferative activity against human MCF7 cells assessed as cell viability after 48 hrs by SRB assay. Type of data set: functional, cell-based. To be noted: MCF7, 48 h.
Data set [3] in a line: Cytotoxicity against human F180 cells assessed as cell viability after 48 hrs by SRB assay. Type of data set: cell-based. The following applies: F180, 48 h.
A short description of data set [4]: Antiproliferative activity against human HCT116 cells assessed as cell viability after 48 hrs by SRB assay. Type of data set: functional, cell-based. The following applies: HCT-116, 48 h.
The nature of data set [5]: Ratio of compound IC50 to doxorubicin IC50 for human F180 cells. The following applies: read-out: Ratio IC50. It is filed as ADME, cell-based.

Regarding `COC(=O)c1cc(NC2=NC(=O)/C(=C/c3ccc([N+](=O)[O-])cc3)S2)ccc1O`, the viability at 10 µM in the data set with MCF7 [1] is 73.9%.
Turning to `COC(=O)c1cc(NC2=NC(=O)/C(=C/c3cccc(Cl)c3)S2)ccc1O`, the viability at 10 µM in the data set with MCF7 [1] is 65.9%.
On to `COC(=O)c1cc(NC2=NC(=O)/C(=C/c3ccc(O)cc3)S2)ccc1O`, for which the viability at 10 µM in the data set on MCF7 [1] is 93.5%.
Still for that read-out and setting: to `COC(=O)c1cc(NC2=NC(=O)/C(=C/c3ccccc3Cl)S2)ccc1O` belongs 85%.
For the compound `COC(=O)c1cc(NC2=NC(=O)/C(=C/c3ccccc3O)S2)ccc1O`, the half-maximal inhibitory concentration (IC50) in the data set with HeLa is 1390 nM; in the data set with A549 it was over 10000 nM; in the data set on MCF7 [2] it was 500 nM; in data set [3] it was over 10000 nM; in data set [4] it was 3440 nM. The viability at 10 µM in the data set on MCF7 [1] was 16.5%.
As to `COC(=O)c1cc(NC2=NC(=O)/C(=C/c3ccc(F)cc3)S2)ccc1O`, the viability at 10 µM with MCF7 [1] is 86%.
The same measure, in the same setting: then `COC(=O)c1cc(NC2=NC(=O)/C(=C/c3ccc(Cl)cc3)S2)ccc1O`, with 28%; and `COC(=O)c1cc(NC2=NC(=O)/C(=C/c3cccc([N+](=O)[O-])c3)S2)ccc1O`, with 82.2%; and `COC(=O)c1cc(NC2=NC(=O)/C(=C/c3ccc(OC)c(OC)c3)S2)ccc1O`, with 26.6%.
In the case of `COC(=O)c1cc(NC2=NC(=O)/C(=C/c3ccc(C)cc3)S2)ccc1O`, the IC50 with HeLa came out at 85 nM; in the data set on A549, 2200 nM; in the data set on MCF7 [2], 410 nM; in data set [3], 1050 nM; in data set [4], 450 nM. Moreover, in the data set on MCF7 [1], the viability at 10 µM is 17.8%.
In the case of `COC(=O)c1cc(NC2=NC(=O)CS2)ccc1O`, in the data set on MCF7 [1], the viability at 10 µM was 97%.
For the compound `COC(=O)c1cc(NC2=NC(=O)/C(=C/c3cc(OC)c(OC)c(OC)c3)S2)ccc1O`, in the data set on MCF7 [1], the viability at 10 µM was 73.3%.
On the same count and under the same terms, to `COC(=O)c1cc(NC2=NC(=O)/C(=C/c3ccccc3)S2)ccc1O` belongs 67.8%; to `COC(=O)c1cc(NC2=NC(=O)/C(=C/c3ccccc3OC)S2)ccc1O`, 70%.
Take `COC(=O)c1cc(NC2=NC(=O)/C(=C/c3ccc(Br)cc3)S2)ccc1O`: the IC50 in the data set with HeLa is 3480 nM; in the data set on A549, 8300 nM; in the data set with MCF7 [2], 70 nM; in data set [3], 10000 nM; in data set [4] it was 5580 nM. The viability at 10 µM in the data set with MCF7 [1] was found to be 19%. Further, in data set [5], the selectivity ratio stood at 28.
For the compound `COC(=O)c1cc(NC2=NC(=O)/C(=C/c3ccc(N(C)C)cc3)S2)ccc1O`, the half-maximal inhibitory concentration (IC50) in the data set with HeLa stood at 180 nM; in the data set on A549, 2400 nM; in the data set on MCF7 [2], 630 nM; in data set [3], 940 nM; in data set [4], 310 nM. Further, in the data set on MCF7 [1], the viability at 10 µM came to 16.2%.
On to `COC(=O)c1cc(NC2=NC(=O)/C(=C/c3ccc4c(c3)OCO4)S2)ccc1O`, for which the viability at 10 µM in the data set with MCF7 [1] came to 28%.
Consider `COC(=O)c1cc(NC2=NC(=O)/C(=C/c3cccc(Br)c3)S2)ccc1O`, for which, in the data set on MCF7 [1], the viability at 10 µM is 68%.
On to `COC(=O)c1cc(NC2=NC(=O)/C(=C/c3ccc(OC)cc3)S2)ccc1O`, for which, in the data set with MCF7 [1], the viability at 10 µM came to 26%.
Consider `COc1cccc2c1C(=O)c1c(O)c3c(c(O)c1C2=O)C[C@@](O)(C(=O)CO)C[C@@H]3O[C@H]1C[C@H](N)[C@H](O)[C@H](C)O1` [DOXORUBICIN], for which the IC50 in the data set on HeLa is 100 nM; in the data set on A549, 450 nM; in data set [3], 350 nM; in data set [4], 380 nM. Also, the viability at 10 µM in the data set with MCF7 [1] is 4%.
